The subject of one assay is Bacillus spizizenii. The experiment in a line: Antibacterial activity against Bacillus subtilis ATCC 6633 after 24 hrs by MTT based microbroth dilution assay. It counts as functional. To be noted: ATCC 6633, 24 h. The procedure, abridged: (§1)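 Two-fold broth microdilution MIC in LB medium (pH 7.0). Compounds dissolved in DMSO, serially diluted to eight levels (11.0−0.086 mg/mL), then each diluted 10-fold in medium (1.1−0.0086 mg/mL). 10 μL of this added to 100 μL of bacteria at 1 × 10^6 cfu/mL. Incubated 24 h at 28 °C. MTT added for 4 h, wells emptied, DMSO added, absorbance read at 570 nm.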

The next assay has as its system BGC-823. The experiment in a line: Cytotoxicity against human BGC823 cells assessed as reduction in cell viability by MTT assay. Type of assay: functional, cell-based. The procedure, abridged: (§2)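 MTT viability assay in human cancer cell lines. IC50 was defined as a 50% reduction of absorbance relative to the control assay. Adriamycin served as the positive control.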
(In general: Tetrazolium dyes change colour on reduction, which living cells bring about.)

A further assay relates to Caco-2. Description: Cytotoxicity against human Caco2 cells assessed as reduction in cell viability by MTT assay. Type of assay: functional, cell-based. The procedure, abridged:
as §2

The test system of another assay is Staphylococcus aureus. Description: Antibacterial activity against Staphylococcus aureus ATCC 25923 after 24 hrs by MTT based microbroth dilution assay. To be noted: ATCC 25923, 24 h. Type of assay: functional. Summed up: as §1
A general note: In broth dilution the organism is exposed to a series of concentrations in liquid medium.

Another assay relates to NCI-H460. The experiment in a line: Cytotoxicity against human NCI-H460 cells assessed as reduction in cell viability by MTT assay. Type of assay: functional, cell-based. The procedure, abridged:
as §2

In the next assay the test system is Cryptococcus neoformans. Description: Antifungal activity against Cryptococcus neoformans ATCC 208821 after 72 hrs by MTT based microbroth dilution assay. Type of assay: functional. Conditions: ATCC 208821, 72 h. The procedure, abridged:
(§3)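 MIC by broth microdilution in RPMI-1640 with NaHCO3 and MOPS, pH 7.0. DMSO stocks were 2-fold serially diluted to eight levels, then 10-fold in medium (1.1–0.0086 mg/mL). 10 µL was added to 100 µL yeast suspension: C. albicans and C. parapsilosis at 2 × 10^3 cfu/mL for 48 h; C. neoformans at 5 × 10^4 cfu/mL for 72 h; all at 28 °C. MTT added for 4 h, DMSO solubilization, A570.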

For the next assay, the system named is Candida albicans. Description: Antifungal activity against Candida albicans ATCC MYA-2876 after 48 hrs by MTT based microbroth dilution assay. It counts as functional. To be noted: ATCC MYA-2876, 48 h. The procedure, abridged:
as §3

Another assay concerns Candida parapsilosis. The experiment in a line: Antifungal activity against Candida parapsilosis ATCC 22019 after 48 hrs by MTT based microbroth dilution assay. Type of assay: functional. Conditions: Lodderomyces parapsilosis, ATCC 22019, 48 h. Summed up:
as §3

A further assay concerns SMMC-7721. The experiment in a line: Cytotoxicity against human SMMC7721 cells assessed as reduction in cell viability by MTT assay. Type of assay: functional, cell-based. The procedure, abridged:
as §2

Values after ≈ are worked out from the molar mass of the structure shown.

Molecule `O=C(O)c1cn(C2CC2)c2cc(N3CCNCC3)c(F)cc2c1=O` [CIPROFLOXACIN] showed an MIC against Bacillus spizizenii of 0.25 µg/mL (≈ 0.754 µM).

As for `CO/C1=C\C(C)=C\[C@@H](C)[C@@H](O)[C@@H](C)C/C(C)=C/C=C/[C@H](OC)[C@@H]([C@@H](C)[C@@H](O)[C@H](C)[C@@]2(O)C[C@@H](OC(=O)/C=C/C(=O)O)[C@H](C)[C@@H](C(C)C)O2)OC1=O`, the MIC against Bacillus spizizenii came to 12.5 µg/mL (≈ 17.3 µM); against Staphylococcus aureus, 12.5 µg/mL (≈ 17.3 µM); in the assay on Cryptococcus neoformans it was 1.56 µg/mL (≈ 2.16 µM); with Candida albicans it was 1.56 µg/mL (≈ 2.16 µM); against Candida parapsilosis, 1.56 µg/mL (≈ 2.16 µM). Further, the 50% inhibitory concentration (IC50) stood at 1.83 µM in the assay on BGC-823, 1.89 µM with Caco-2, 3.43 µM in the assay with NCI-H460 and 0.54 µM in the assay on SMMC-7721.

Take `C[C@H]1CC[C@@H](O)[C@@]2(C)CCCC[C@]12O`: the 50% inhibitory concentration (IC50) in the assay with BGC-823 is 34.6 µM; in the assay on Caco-2 it was 85.5 µM; in the assay with NCI-H460, above 100 µM; with SMMC-7721, 41.7 µM. Also, the results for the minimal inhibitory concentration (MIC) against Cryptococcus neoformans, against Candida albicans and against Candida parapsilosis were above 100 µg/mL, 12.5 µg/mL (≈ 63 µM) and 3.13 µg/mL (≈ 15.8 µM), respectively.

For orientation: MIC means the smallest concentration in the dilution series that meets the test's criterion for growth inhibition. The low end stands for inhibition by little substance, the high end for a need for much substance. The IC50 is the point on the concentration scale where inhibition reaches its midpoint.

These data come from ChEMBL document CHEMBL4425091, “Bafilomycins and Odoriferous Sesquiterpenoids from Streptomyces albolongus Isolated from Elephas maximus Feces” (J Nat Prod, 2016).
